Test results taken from ChEMBL document CHEMBL1155496, “Discovery of pyrazolyl propionyl cyclohexenamide derivatives as full agonists for the high affinity niacin receptor GPR109A” (Bioorg Med Chem Lett, 2010).
One block for each molecule: values may come before it.

What was measured:
[1] = Bioavailability in mouse at 1 mg/kg, iv and 2 mg/kg, po; format: ADME, organism-based; details: in vivo
Procedure, shortened: (§1)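 Formulated at 0.2 mg/mL in ethanol/PEG/water (10:40:50). Dosed 1 mg/kg IV and 2 mg/kg PO, n = 3 per route. Blood was protein-precipitated with acetonitrile and drug concentration measured by LC/MS/MS.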

[2] = Cmax in mouse at 1 mg/kg, iv and 2 mg/kg, po; format: ADME, organism-based; details: in vivo; procedure, shortened: as §1
[3] = molecular target: Hydroxycarboxylic acid receptor 2 (Homo sapiens) (UniProt Q8TDS4); assay: Serum shift in 3H-niacin binding to GPR109A receptor with 4% human serum
Sequence of Hydroxycarboxylic acid receptor 2 (Homo sapiens) (Q8TDS4 whole entry): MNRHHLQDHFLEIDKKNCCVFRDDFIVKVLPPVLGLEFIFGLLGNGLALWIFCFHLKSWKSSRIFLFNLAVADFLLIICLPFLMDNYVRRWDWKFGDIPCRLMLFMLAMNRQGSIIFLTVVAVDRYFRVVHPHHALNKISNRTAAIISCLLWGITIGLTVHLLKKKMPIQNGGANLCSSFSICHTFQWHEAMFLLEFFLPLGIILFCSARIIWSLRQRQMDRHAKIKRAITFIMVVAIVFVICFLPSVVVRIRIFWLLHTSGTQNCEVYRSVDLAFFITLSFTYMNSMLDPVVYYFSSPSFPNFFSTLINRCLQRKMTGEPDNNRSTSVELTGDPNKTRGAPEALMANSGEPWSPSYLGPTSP

Cytochrome P450 2C9 = Cytochrome P450 2C9 (Homo sapiens, UniProt P11712); assay: Inhibition of CYP2C9 in human liver microsomes; format: ADME, Microsome
Sequence of Cytochrome P450 2C9 (P11712 whole entry): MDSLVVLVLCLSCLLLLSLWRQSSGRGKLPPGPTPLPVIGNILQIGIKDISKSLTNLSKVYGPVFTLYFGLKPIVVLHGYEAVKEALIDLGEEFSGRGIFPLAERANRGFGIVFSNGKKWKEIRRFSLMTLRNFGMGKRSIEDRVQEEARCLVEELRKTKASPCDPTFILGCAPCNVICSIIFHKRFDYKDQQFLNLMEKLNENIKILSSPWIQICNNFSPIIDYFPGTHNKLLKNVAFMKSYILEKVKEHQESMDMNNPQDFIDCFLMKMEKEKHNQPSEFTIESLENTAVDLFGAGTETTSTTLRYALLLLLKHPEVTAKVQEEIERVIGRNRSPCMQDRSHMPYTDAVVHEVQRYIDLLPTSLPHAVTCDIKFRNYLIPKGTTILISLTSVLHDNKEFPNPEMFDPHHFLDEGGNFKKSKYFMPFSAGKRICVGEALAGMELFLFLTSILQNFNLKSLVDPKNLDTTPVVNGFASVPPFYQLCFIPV

[4] = Volume of distribution at steady state in mouse at 1 mg/kg, iv and 2 mg/kg, po; format: ADME, organism-based; details: in vivo, read-out: Vdss; procedure, shortened: as §1
[5] = Half life in mouse at 1 mg/kg, iv and 2 mg/kg, po; format: ADME, organism-based; details: in vivo; procedure, shortened: as §1
[6] = Clearance in mouse at 1 mg/kg, iv and 2 mg/kg, po; format: ADME, organism-based; details: in vivo; procedure, shortened: as §1
Adipocyte = assay: Inhibition of lipolysis in human adipocytes assessed as free glycerol level; format: functional, cell-based
Procedure, shortened: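 Lipolysis in human adipocytes; free glycerol release measured and used to calculate IC50.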

Cytochrome P450 2C8 = molecular target: T1, Cytochrome P450 2C8 (Homo sapiens, UniProt P10632); assay: Inhibition of CYP2C8 in human liver microsomes; format: ADME, Microsome
T1 sequence (P10632 whole entry): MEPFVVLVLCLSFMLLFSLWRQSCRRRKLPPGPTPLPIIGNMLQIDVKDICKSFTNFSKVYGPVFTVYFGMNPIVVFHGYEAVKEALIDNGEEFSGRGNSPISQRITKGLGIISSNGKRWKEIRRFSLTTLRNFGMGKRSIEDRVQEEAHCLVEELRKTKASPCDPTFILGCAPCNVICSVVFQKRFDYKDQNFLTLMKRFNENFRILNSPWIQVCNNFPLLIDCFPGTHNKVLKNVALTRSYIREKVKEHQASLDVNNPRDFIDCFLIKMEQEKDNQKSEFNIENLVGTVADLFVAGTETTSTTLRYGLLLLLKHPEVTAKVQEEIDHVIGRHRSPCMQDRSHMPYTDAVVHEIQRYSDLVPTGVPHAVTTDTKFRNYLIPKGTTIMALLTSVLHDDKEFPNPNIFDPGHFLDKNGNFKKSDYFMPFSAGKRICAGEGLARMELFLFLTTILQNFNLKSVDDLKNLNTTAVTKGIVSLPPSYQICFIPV
Procedure, shortened: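 Human liver microsomes with taxol as substrate and montelukast as positive control. IC50 determined.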

[7] = Bioavailability in rat at 1 mg/kg, iv and 2 mg/kg, po; format: ADME, organism-based; details: in vivo; procedure, shortened: as §1
[8] = Volume of distribution at steady state in rat at 1 mg/kg, iv and 2 mg/kg, po; format: ADME, organism-based; details: in vivo, read-out: Vdss; procedure, shortened: as §1
[9] = Cmax in rat at 1 mg/kg, iv and 2 mg/kg, po; format: ADME, organism-based; details: in vivo; procedure, shortened: as §1
[10] = Half life in rat at 1 mg/kg, iv and 2 mg/kg, po; format: ADME, organism-based; details: in vivo; procedure, shortened: as §1
[11] = Clearance in rat at 1 mg/kg, iv and 2 mg/kg, po; format: ADME, organism-based; details: in vivo; procedure, shortened: as §1

SMILES: O=C(CCc1ccc(-c2ccc(O)cc2Cl)cc1)Nc1ccccc1C(=O)O
bioavailability [1]: 4.6%
Cmax [2]: 930 nM
serum shift [3]: > 5000

SMILES: O=C(O)c1cccnc1 [NIACIN]
IC50 (Adipocyte): 0.08 µM

SMILES: Cc1c(CC(C)C(=O)Nc2ccccc2C(=O)O)cnn1-c1ccc(O)cc1 (stereo unspecified)
IC50 (Adipocyte): 0.06 µM
IC50 (Cytochrome P450 2C8): 34 µM
IC50 (Cytochrome P450 2C9): 22 µM
serum shift [3]: 60

SMILES: CC(Cc1ccn(-c2ccc(O)cn2)n1)C(=O)NC1=C(C(=O)O)CC(c2cc(F)cc(F)c2)CC1 (stereo unspecified)
IC50 (Cytochrome P450 2C8): 7.7 µM
IC50 (Cytochrome P450 2C9): 23 µM
bioavailability [7]: 39%
Vd [8]: 0.53 L/kg
Cmax [9]: 1580 nM
half-life [10]: 5.5 h
clearance [11]: 8.6 mL/min/kg
serum shift [3]: 100

SMILES: O=C(CCc1ccn(-c2ccccc2)n1)Nc1ccccc1C(=O)O
IC50 (Cytochrome P450 2C8): 2.7 µM
IC50 (Cytochrome P450 2C9): 2.5 µM

SMILES: CC(Cc1ccn(-c2ccc(O)cn2)n1)C(=O)NC1=C(C(=O)O)CCC(c2cccc(F)c2F)C1 (stereo unspecified)
bioavailability [7]: 4.5%
Vd [8]: 0.36 L/kg
Cmax [9]: 30 nM
half-life [10]: 0.74 h
clearance [11]: 28 mL/min/kg
serum shift [3]: 30

SMILES: CC(Cc1ccn(-c2ccc(O)cn2)n1)C(=O)Nc1ccccc1C(=O)O (stereo unspecified)
serum shift [3]: 200

SMILES: CC(Cc1ccn(-c2ccc(O)cn2)n1)C(=O)NC1=C(C(=O)O)CCC(c2cc(F)c(F)c(F)c2)C1 (stereo unspecified)
serum shift [3]: 30

Second part, the molecule after the results:

IC50 (Cytochrome P450 2C9): > 50 µM
bioavailability [1]: 46%
Vd [4]: 0.4 L/kg
Cmax [2]: 11500 nM
half-life [5]: 3.3 h
clearance [6]: 1.2 mL/min/kg
serum shift [3]: 240
SMILES: O=C(CCc1cnn(-c2ccc(O)cn2)c1)NC1=C(C(=O)O)CCCC1

serum shift [3]: 900
SMILES: CC(Cc1ccn(-c2ccc(O)cn2)n1)C(=O)NC1=C(C(=O)O)CCCC1 (stereo unspecified)

serum shift [3]: 40
SMILES: CC(Cc1ccn(-c2ccc(O)cn2)n1)C(=O)NC1=C(C(=O)O)CCC(c2cccc(F)c2)C1 (stereo unspecified)

bioavailability [1]: 21%
Vd [4]: 3.56 L/kg
Cmax [2]: 480 nM
half-life [5]: 3.5 h
clearance [6]: 17 mL/min/kg
serum shift [3]: 70
SMILES: O=C(CCc1cnn(-c2ccc(O)cc2)c1)Nc1ccccc1C(=O)O

IC50 (Adipocyte): 0.07 µM
IC50 (Cytochrome P450 2C8): > 100 µM
IC50 (Cytochrome P450 2C9): > 100 µM
bioavailability [1]: 52%
Vd [4]: 0.68 L/kg
Cmax [2]: 4780 nM
half-life [5]: 4.8 h
clearance [6]: 3.5 mL/min/kg
serum shift [3]: 50
SMILES: Cc1c(CC(C)C(=O)NC2=C(C(=O)O)CCCC2)cnn1-c1ccc(O)cc1 (stereo unspecified)

serum shift [3]: 1000
SMILES: O=C(CCc1ccn(-c2ccc(O)cn2)n1)NC1=C(C(=O)O)CCCC1

serum shift [3]: 290
SMILES: CC(Cc1ccn(-c2ccc(O)cn2)n1)C(=O)NC1=C(C(=O)O)CC[C@@H](C)C1 (stereo partly specified)

serum shift [3]: 110
SMILES: CCCC1CCC(C(=O)O)=C(NC(=O)C(C)Cc2ccn(-c3ccc(O)cn3)n2)C1 (stereo unspecified)

serum shift [3]: 170
SMILES: O=C(CCc1ccn(-c2ccc(O)cn2)n1)Nc1ccccc1C(=O)O

IC50 (Cytochrome P450 2C9): 15 µM
serum shift [3]: 40
SMILES: O=C(CCc1cnn(-c2ccccc2)c1)Nc1ccccc1C(=O)O
